What was measured:
[1] = serum peptide content by GLP-1R and GcgR cAMP bioassay; type: in vivo, mouse; settings: 10 nmol/kg SC QD 7 d
Outline: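 On day 7 they got a final dose and serum was taken at 0, 2, 6 or 16 h (n=4/timepoint). Apparent serum peptide concentration was estimated from cAMP accumulation in CHO K1 cells stably expressing human GLP1R or GcgR, by potency comparison.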

[2] = tested on: non-cirrhotic, non-alcoholic steatohepatitis patients; settings: cited from earlier work
[3] = tested on: C57BL/6J mice fed AMLN diet; experiment: sub-chronic dosing in C57Bl/6J AMLN NASH model; type: in vivo, mouse; settings: for weight loss from baseline: Cotadutide 10, Liraglutide 40 nmol/kg SC, OCA 70 μmol/kg PO, QD 6 weeks; for food intake within the first 4 days: same doses; for animals with reduced fibrosis / animals with reduced fibrosis (number of group): n=12; for mice in which NAS was reduced: vehicle controls 8%
Outline: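 Male C57BL/6J mice, about 6 weeks old, were fed AMLN diet for 29 weeks (chow controls) before dosing for 6 weeks, n=12/group. Dosing: peptides SC once daily just before lights off; OCA oral. Every mouse got both an SC vehicle (phosphate/propylene glycol/PS-80, pH 7.5) and an oral vehicle (0.5% CMC). Body weight was recorded daily. ipGTT on day 28 after 4 h fast (1.5 g/kg glucose). Terminal blood and liver collected on day 42.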

ob/ob AMLN NASH mice = experiment: sub-chronic dosing in ob/ob AMLN NASH model; type: in vivo, mouse
[4] = tested on: primary human hepatocytes from normal or NASH donors; experiment: PPARGC1A mRNA in primary human hepatocytes; type: cell-based; settings: 100 nM, 4 h; healthy and NASH donors
Outline: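 Primary hepatocytes from normal or NASH human donors, exposed to test compound at 100 nM for 4 h; PPARGC1A transcript measured. n=3 biologically independent samples per group.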

[5] = tested on: C57Bl/6J diet induced obese (DIO) male mice; experiment: time course study in DIO C57Bl/6J mice, 7 days dosing; type: in vivo, mouse
Outline: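 On day 7 they were euthanized at time 0, or at 2, 6 or 16 h after a final dose (n=4/group/timepoint). Body weight was tracked as % change from baseline; blood glucose was measured.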

[6] = tested on: primary mouse hepatocytes; experiment: mRNA levels in primary mouse hepatocytes; type: cell-based; settings: 1, 10, 100 nM, 4h
Outline: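 Primary mouse hepatocytes were exposed to test compound at 1, 10 or 100 nM for 4 h, and G6pc, Pck1 and Ppargc1a mRNA were measured. For Ppargc1a, the 100 nM condition was also combined with PKA inhibitor H89 at 10 μM. For G6pc and Pck1, it was combined with H89 at 2.5, 5 or 10 μM. n=3 biologically independent samples; one-way ANOVA with Dunnett post-hoc.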

[7] = tested on: DIO GLP-1R knock-out (KO) mice; experiment: two-week treatment of DIO GLP-1R KO mice; type: in vivo, mouse
Outline: (§1)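 Mice were made obese on diet for 8 weeks, then moved to 45% high-fat diet for 2 weeks. Body weight was tracked as % change, with cumulative food intake over days 1–4. Blood and tissues were taken 20 h after the final dose.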

[8] = tested on: mouse primary hepatocytes; experiment: mitophagosomes by live cell confocal microscopy; type: cell-based; settings: 100 nM, 2h
Outline: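 Primary mouse hepatocytes were kept 1 h at 37°C/5% CO2, then 4 h in fresh isolation medium, then moved to serum-free low-glucose DMEM (10 mM lactate, 2 mM glutamine, 5 mM HEPES, 10 nM dexamethasone). Cells were used 18–24 h post-plating and given 100 nM test compound for 2 h. Live cells were stained with Mitotracker green plus Lysotracker deep red and imaged by confocal microscopy. Mitophagosomes were scored as Lysotracker puncta containing Mitotracker signal.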

[9] = tested on: primary mouse hepatocytes; experiment: mitochondrial oxygen consumption; type: cell-based
Outline: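 Seahorse XFe96 run on primary mouse hepatocytes at 7500 cells/well, recovered overnight, then treated 4 h with 100 nM test compound. Assay medium: DMEM with 5 mM glucose, 4 mM L-glutamine, 2 mM pyruvate, pH 7.4; 30 min CO₂-free preincubation. Stress test used 1 μM oligomycin, 0.5 μM FCCP and 5 μM antimycin A. Basal and maximal OCR normalized to citrate synthase activity. n=3; substrate oxidation n=2.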

[10] = tested on: primary murine hepatocytes; experiment: de novo lipogenesis, 3H-acetate lipid incorporation; type: cell-based, mouse; settings: 100 nM; vs vehicle-treated controls
Outline: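 Primary murine hepatocytes treated ex vivo with test compound at 100 nM. De novo lipogenesis was measured as ³H-acetate incorporation into lipid: lipids were extracted, and ³H in the lower phase was counted by scintillation. Values are relative to vehicle-treated controls. n=3–6 per treatment, n=9 vehicle.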

C57Bl/6J DIO male mice = experiment: hyperglycemic clamp and stable isotope infusions in DIO C57Bl6J; type: in vivo, mouse
Outline: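 Twenty-week-old male C57Bl/6J DIO mice were kept on a shifted light cycle (lights on midnight to noon). Arterial and venous catheters were placed 5 days before a hyperglycemic clamp with […] glucose and water tracing.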

[11] = tested on: DIO C57Bl/6J Wild-type (WT) mice; experiment: two-week treatment of DIO GLP-1R WT mice; type: in vivo, mouse
Outline: as §1

[12] = tested on: C57BL6J diet-induced NASH model; experiment: six-week treatment of NASH C57Bl6/J mice; type: in vivo, mouse

For `CCCCCCCCCCCCCCCC(=O)N[C@@H](CCC(=O)NCCCC[C@H](NC(=O)[C@H](C)NC(=O)[C@H](C)NC(=O)[C@H](CCC(N)=O)NC(=O)CNC(=O)[C@H](CCC(=O)O)NC(=O)[C@H](CC(C)C)NC(=O)[C@H](Cc1ccc(O)cc1)NC(=O)[C@H](CO)NC(=O)[C@H](CO)NC(=O)[C@@H](NC(=O)[C@H](CC(=O)O)NC(=O)[C@H](CO)NC(=O)[C@@H](NC(=O)[C@H](Cc1ccccc1)NC(=O)[C@@H](NC(=O)CNC(=O)[C@H](CCC(=O)O)NC(=O)[C@H](C)NC(=O)[C@@H](N)Cc1cnc[nH]1)[C@@H](C)O)[C@@H](C)O)C(C)C)C(=O)N[C@@H](CCC(=O)O)C(=O)N[C@@H](Cc1ccccc1)C(=O)N[C@H](C(=O)N[C@@H](C)C(=O)N[C@@H](Cc1c[nH]c2ccccc12)C(=O)N[C@@H](CC(C)C)C(=O)N[C@H](C(=O)N[C@@H](CCCNC(=N)N)C(=O)NCC(=O)N[C@@H](CCCNC(=N)N)C(=O)NCC(=O)O)C(C)C)[C@@H](C)CC)C(=O)O` [Liraglutide, reference compound], the “pharmacokinetics compared with Cotadutide, in words” value [1] was “longer bioavailability”.

For `CC[C@H]1[C@@H](O)[C@@H]2[C@H](CC[C@]3(C)[C@@H]([C@H](C)CCC(=O)O)CC[C@@H]23)[C@@]2(C)CC[C@@H](O)C[C@@H]12` [OCA, Obeticholic acid, reference compound], the “patients with a reduction in NAS” value ([2]; placebo 12%) is given as 20%, the “patients with reduction in fibrosis stage” value ([2]; placebo 17%) is given as 35% and the “weight loss from baseline” value [3] is given as ~ 3%. The “plasma insulin at 15 min during the GTT” value ([3]; after 4 weeks of dosing) was “no effect”, the “food intake within the first 4 days” value [3] was “no effect” and the “animals with reduced fibrosis” value ([3]; terminal vs pre-study biopsy) was 8.3%. The “animals with reduced fibrosis (number of group)” value ([3]; terminal vs pre-study biopsy) was 1/12, the liver mass ([3]; terminal, vs vehicle) was “only reducing liver mass” and the “mice in which NAS was reduced” value [3] was 75%. For the same molecule, the “steatosis and inflammation scores and overall NAS, responders” value ([3]; vs vehicle) was “significantly more animals with lower steatosis and inflammation scores and overall NAS”.

For Cotadutide, the “weight loss from baseline” value (ob/ob AMLN NASH mice; Cotadutide 30 nmol/kg, Liraglutide 40 nmol/kg SC QD 6 weeks) was 7-8%, the “plasma C3M and P4NP7S” value (ob/ob AMLN NASH mice; ELISA) was “only reduced in Cotadutide-treated mice” and the “resolution of fibrosis, mice” value (ob/ob AMLN NASH mice; n=7) was “resolved in all but one”. For the same molecule, the “lowering of collagen staining (Col1a1)” value (ob/ob AMLN NASH mice; not statistically significant) was ~ 17%, the “hepatic transcript levels of Col1a1, Col3a1, Timp1, Ccl2, and Cd68” value (ob/ob AMLN NASH mice; relative to AMLN vehicle) was “significantly reduced” and the “hepatic transcript levels of Mmp9, Il-1b and Tnf” value (ob/ob AMLN NASH mice; relative to AMLN vehicle) was “uniquely reducing”. For the same molecule, the “CD68 scoring (immune cell infiltration)” value (ob/ob AMLN NASH mice; terminal) was “only reduced by Cotadutide treatment”, the NAS (ob/ob AMLN NASH mice; terminal) was “reduced” and the fibrosis stage (ob/ob AMLN NASH mice; terminal) was “improved only by Cotadutide treatment”. The hepatic lipid content (ob/ob AMLN NASH mice; terminal) was “more significant reduction in hepatic lipid content compared to Liraglutide and diet-switch”, the liver mass (ob/ob AMLN NASH mice; terminal) was “similarly reduced” and the “liver αSMA, PSR and hydroxyproline” value (ob/ob AMLN NASH mice; terminal) was “lowered”. The “plasma ALT” value (ob/ob AMLN NASH mice; terminal) was “lowered”, the “hepatic Ppargc1a mRNA” value (ob/ob AMLN NASH mice; terminal, about 16h post last dose) was “restored mRNA levels to those of LFD control” and the “hepatic DAGs and ceramides” value (ob/ob AMLN NASH mice; vs vehicle) was “only Cotadutide additionally reduced DAGs and ceramides”. For the same molecule, the PPARGC1A transcript levels [4] was “significantly increased”, the “serum concentration at 16h” value [1] was “undetectable” and the “time of highest serum concentration” value ([1]; sampled 0, 2, 6, 16 h after final dose) was “highest at 2h and 6h”. For the same molecule, the “weight loss from baseline” value [3] was ~ 8%, the “glucose tolerance (ipGTT)” value ([3]; after 4 weeks of dosing) was “significantly improved by Cotadutide more so than Liraglutide or OCA” and the “plasma insulin at 15 min during the GTT” value ([3]; after 4 weeks of dosing) was “increased”. The “food intake within the first 4 days” value [3] was “reduced food intake”, the hepatic glycogen ([3]; terminal) was “increase in hepatic glycogen” and the “animals with worsened fibrosis” value ([3]; terminal vs pre-study biopsy) was “no animals had worsened fibrosis”. For the same molecule, the “animals with reduced fibrosis” value ([3]; terminal vs pre-study biopsy) was 25%, the “animals with reduced fibrosis (number of group)” value ([3]; terminal vs pre-study biopsy) was 3/12 and the liver mass ([3]; terminal, vs vehicle) was “unchanged liver mass”. For the same molecule, the “plasma ALT” value ([3]; terminal, vs vehicle) was “reduced ALT levels”, the “mice in which NAS was reduced” value [3] was 83% and the “steatosis and inflammation scores and overall NAS, responders” value ([3]; vs vehicle) was “significantly more animals with lower steatosis and inflammation scores and overall NAS”. For the same molecule, the liver glycogen ([5]; 0-16 h after final dose) was “rapidly depleted by 6h post Cotadutide but rebounded to normal at 16h”, the body weight ([5]; 10 nmol/kg SC QD 7 d, vs vehicle) was “significant weight loss” and the blood glucose ([5]; smaller study vehicle vs Cotadutide, 2h and 6h post dose) was “significantly lowered”. For the same molecule, the “G6pc and Pck1 mRNA” value [6] was “induced”, the “Ppargc1a mRNA” value [6] was “equally increased” and the body weight ([7]; 10 nmol/kg SC QD 14 d (Liraglutide+g1437 5+5 nmol/kg)) was “not observed”. The food intake ([7]; first 4 days of dosing) was “but not in KO mice”, the mitochondrial number [8] was “without altering mitochondrial number” and the “mitophagosomes (mitochondria within lysosomes)” value ([8]; vs vehicle) was “Increased number”. For the same molecule, the fuel preference ([9]; ex vivo treatment) was “no effect”, the “basal and maximal respiration rates” value ([9]; healthy mouse primary hepatocytes, 100 nM, 4h) was “increased basal and maximal respiration rates” and the “basal and maximal respiratory rates (OCR)” value ([9]; hepatocytes from ob/ob NASH mice, 100 nM, 4h ex vivo) was “restored”. The “de novo lipid synthesis” value [10] was “reduce de novo lipid synthesis”, the “de novo lipogenesis during the clamp (palmitate and glyceride synthesis)” value (C57Bl/6J DIO male mice; 10 nmol/kg SC QD 7 d) was “reduced” and the “glycogen synthesis stimulated by hyperglycemia” value (C57Bl/6J DIO male mice; 10 nmol/kg SC QD 7 d) was “intact”. The “hepatic (endogenous) glucose production during hyperglycemia” value (C57Bl/6J DIO male mice; 10 nmol/kg SC QD 7 d) was “suppressed”, the core hepatic glycogen (C57Bl/6J DIO male mice; 10 nmol/kg SC QD 7 d, fasted) was “lower core glycogen levels” and the basal glucose production (C57Bl/6J DIO male mice; fasted, basal state) was “increased basal glucose production”. For the same molecule, the body weight ([11]; 10 nmol/kg SC QD 14 d (Liraglutide+g1437 5+5 nmol/kg), vs vehicle) was “significantly reduced”, the liver lipid content ([11]; 10 nmol/kg SC QD 14 d, terminal) was “to a greater degree than Liraglutide alone” and the food intake ([11]; 10 nmol/kg SC QD, first 4 days of dosing) was “significantly reduced”. The fasting glucose ([11]; 10 nmol/kg SC QD, vs vehicle) was “lowered”, the body weight ([12]; 10 nmol/kg SC QD 42 d) was “reduced body weight similarly to Liraglutide+g1437, but more than either Liraglutide or g1437 alone” and the “glucose excursion in pyruvate tolerance test” value ([12]; day 14, pyruvate 2g/kg) was “lower glucose excursion”. For the same molecule, the “plasma alanine aminotransferase (ALT)” value ([12]; end of study) was “significantly reduced”, the hepatic glycogen ([12]; terminal) was “elevated only with Cotadutide treatment” and the liver triglycerides ([12]; terminal) was “reduced”. The fasted insulin ([12]; vs vehicle, Liraglutide and Liraglutide+g1437) was “lower”.
